Assay [1] can be described thus: inhibitors of TNFa-induced NFkB p65 translocation, primary screen, imaging, HUVEC, MLSMR starter and 10KST1 sets (AID 438;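 active = inhibition above 20% together with a positive visual image hit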;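 also: compound added about 3h40 before a 20 min TNFalpha stimulation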;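 as to inhibition: signal is the nuclear over cytoplasmic p65 intensity ratio per well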). The conditions noted are these: HUVEC TNFa-induced p65 nuclear translocation; cell count: measured here: nuclei count (cytotoxicity indicator), at 2.08 µM; inhibition: at 2 µM, stronger effect = higher value, 0% TNFa-plus-vehicle, 100% no-TNFa wells.
A short description of assay [2]: inhibitors of mutant huntingtin aggregation, primary screen, imaging, exon1htt(103Q)mCFP cells, high-content imaging (AID 483;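 active = visual image review flags a hit and inhibition of aggregation exceeds 20%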;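 also: compound exposure lasted 3 days before fixation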;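 as to nuclei count: percent of the per-plate median nuclei count of sample wells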). The conditions noted are these: exon1htt(103Q)mCFP cell line, aggregate imaging, at 2 µM; inhibition of aggregation: stronger effect = higher value; nuclei count: measured here: cell count, toxicity.
A short description of assay [3]: inhibitors of E-selectin induction by TNFa, primary screen, imaging, HUVEC, immunofluorescence, MLSMR starter and 10KST1 sets (AID 487;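 active = visually confirmed hit in the image check and inhibition above 20%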;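 as to inhibition: signal is fraction of cell area covered by stained E-selectin grains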;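 as to nuclei count: 100% = median nuclei count of all wells on the same plate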). Conditions: HUVEC TNFalpha-induced E-selectin immunofluorescence imaging, at 2 µM; inhibition: stronger effect = higher value; nuclei count: measured here: cell number, toxicity.
Assay [4] concerns the target Voltage-gated potassium channel subunit beta-2 (Rattus norvegicus) (UniProt P62483). As to the kind of experiment: KvBeta enzyme negative modulators, primary screen, biochemical, NADPH fluorescence (AID 622;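 active = fluorescence slope higher than the sample average by over 3 SD, cut at about -0.22 in these data, passing the limit was not always enough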;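 also: slope of raw intensity against log time taken from 70 to 1610 s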). Conditions: recombinant KvBeta, 4-cyanobenzaldehyde reduction, at 10 µM, stronger effect = higher value.
Assay [5] shares this target. As to the kind of experiment: KvBeta positive modulators, primary screen, biochemical, NADPH fluorescence (AID 623;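 active = NADPH fluorescence slope more negative than the mean of all samples by about 3 SD, 99.7% confidence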;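 also: fluorescence intensity change per second fitted from 20 to 320 s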). The conditions noted are these: Recombinant KvBeta, NADPH fluorescence decrease slope, 10 min; at 10 µM; stronger effect = lower value.
For assay [6], the target named is Muscarinic acetylcholine receptor M4 (Homo sapiens) (UniProt P08173). As to the kind of experiment: compounds altering M4/GIRK thallium flux, either direction, primary screen, M4 allosteric agonist project, cell-based, HEK293 M4/GIRK, BTC-AM (AID 625;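 active = fluorescence slope after compound addition differing from the mean of all tested samples at 99.7% confidence, mostly higher but some lower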;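 also: thallium influx through GIRK channels coupled to M4 in HEK293 cells with BTC-AM dye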). The conditions noted are these: at 10 µM, actives lie on both sides. The method in brief:
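Material – HEK293 cells with M4 receptor and GIRK channels · Buffer or medium – pH 7.3 thallium assay buffer · Doses – one dose, 10 µM final · Timing – cells overnight at 37 °C, BTC-AM loading 1 h, reads 2 min total · Measured by – kinetic fluorescence with BTC-AM dye · Controls – carbachol and DMSO controls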

Assay [7] in a line: inhibitors of Sendai virus-induced IRF3 signaling, primary screen, TLR/RLR signaling modifier project, cell-based, Sendai virus stimulus, luciferase, 10K MLSCN set (AID 602276).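 Also: firefly luciferase from ISG56 promoter only with Renilla not read in this screen; 0% = Sendai virus plus DMSO and 100% = medium plus DMSO without virus.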 The conditions noted are these: HEK293 RL24 IRF3 luciferase reporter, at 10 µM, stronger effect = higher value.
A short description of assay [8]: inhibitors of poly I:C-induced TLR3 signaling, primary screen, cell-based, poly I:C stimulus, luciferase, 10K MLSCN set (AID 602277;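 active = inhibition of the reporter signal at or above 50%; inactive = inhibition below 50%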). Conditions: HEK293-TLR3 RL24 IRF3 luciferase reporter, at 10 µM, stronger effect = higher value. In general terms: A reporter such as luciferase makes a cellular process visible.

The source made the active and inactive calls.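 The calls were made as follows, unless noted: active = inhibition at or above 50% at 10 µM; inactive = inhibition below 50%.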

By inhibition is commonly meant the change of the read-out against control, counted positive when it falls.

Chain of Muscarinic acetylcholine receptor M4 (Homo sapiens) (P08173 whole entry, looked up): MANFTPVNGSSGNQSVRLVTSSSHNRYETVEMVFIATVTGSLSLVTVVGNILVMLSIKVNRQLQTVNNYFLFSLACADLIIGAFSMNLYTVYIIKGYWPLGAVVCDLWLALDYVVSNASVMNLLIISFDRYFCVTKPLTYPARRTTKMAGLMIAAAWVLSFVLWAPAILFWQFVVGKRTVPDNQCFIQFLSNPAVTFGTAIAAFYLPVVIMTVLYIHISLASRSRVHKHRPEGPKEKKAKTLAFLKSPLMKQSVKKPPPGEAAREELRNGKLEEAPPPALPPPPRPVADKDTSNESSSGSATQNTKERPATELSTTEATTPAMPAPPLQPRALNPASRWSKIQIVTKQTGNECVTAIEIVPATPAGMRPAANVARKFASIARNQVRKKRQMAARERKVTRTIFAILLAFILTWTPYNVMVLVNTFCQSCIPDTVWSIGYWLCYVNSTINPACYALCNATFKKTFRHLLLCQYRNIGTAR
Chain of Voltage-gated potassium channel subunit beta-2 (Rattus norvegicus) (P62483 whole entry, looked up): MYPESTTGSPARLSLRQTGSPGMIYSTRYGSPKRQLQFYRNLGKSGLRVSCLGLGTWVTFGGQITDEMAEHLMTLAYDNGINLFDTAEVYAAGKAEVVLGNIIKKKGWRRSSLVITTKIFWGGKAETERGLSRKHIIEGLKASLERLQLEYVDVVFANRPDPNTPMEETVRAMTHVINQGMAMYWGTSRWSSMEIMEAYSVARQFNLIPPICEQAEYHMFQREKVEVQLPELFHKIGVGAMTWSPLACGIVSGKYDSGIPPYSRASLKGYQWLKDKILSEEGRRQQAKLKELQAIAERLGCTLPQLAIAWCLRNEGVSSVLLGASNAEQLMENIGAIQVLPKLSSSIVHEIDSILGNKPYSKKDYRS

For `O=C(OCc1nnc(-c2ccccc2)o1)C1=COCCO1`, in assay [1], the cell count was found to be 462. For the same compound, the inhibition was 0% (inactive) in assay [1], -58.4% (inactive) in assay [3], -2.24% (inactive) in assay [7] and -6.55% (inactive) in assay [8]. In addition, the inhibition of aggregation in assay [2] was 5.5% (inactive). In addition, the values for the nuclei count in assay [2] and in assay [3] were 71.7% and 110%, respectively. Further, the fluorescence slope in assay [4] is -0.432 (inactive); in assay [6] it was 0.00605 (inactive). Besides, in assay [5], the NADPH fluorescence slope was -1.1e-05 (inactive).

Take `CC(C)c1ccc(-c2nc(N3CCCCC3)[nH]c(=O)c2C#N)cc1`: the cell count in assay [1] stood at 459. Moreover, the inhibition in assay [1] was -4.5% (inactive); in assay [3], -48.9% (inactive); in assay [7], -5% (inactive); in assay [8], -1.05% (inactive). Besides, in assay [2], the inhibition of aggregation was -12% (inactive). Besides, the nuclei count in assay [2] is 102%; in assay [3], 107%. The fluorescence slope in assay [4] was -0.478 (inactive); in assay [6], 0.00632 (inactive). In assay [5], the NADPH fluorescence slope is -3.9e-06 (inactive).

As to `COC(=O)Nc1ccc(S(=O)(=O)N2CCN(c3ccc(F)cc3)CC2)cc1`, in assay [1], the cell count amounted to 381. The inhibition is -3.7% (inactive) in assay [1], -124% (inactive) in assay [3], 6.88% (inactive) in assay [7] and 13.6% (inactive) in assay [8]. Besides, the inhibition of aggregation in assay [2] was 12.1% (inactive). Also, the nuclei count was determined as 100% in assay [2] and 123% in assay [3]. The fluorescence slope in assay [4] was -0.564 (inactive); in assay [6], 0.00356 (inactive). Moreover, the NADPH fluorescence slope in assay [5] was -0.000131 (inactive).

Take `Cc1ccc(O)c(C(=O)c2cc(C#N)c(=O)n(CC3CCCO3)c2)c1` (centres undefined): the cell count in assay [1] was 449. The inhibition in assay [1] was -20.3% (inactive); in assay [3], 82.1% (active); in assay [7], 15% (inactive); in assay [8], 24.8% (inactive). For the same compound, in assay [2], the inhibition of aggregation was 33.7% (active). The nuclei count turned out to be 70.1% in assay [2] and 53.1% in assay [3]. Besides, the results for the fluorescence slope in assay [4] and in assay [6] were -0.561 (inactive) and 0.00669 (inactive), respectively. For the same compound, the NADPH fluorescence slope in assay [5] was -4.5e-05 (inactive).

Regarding `O=C(C1CC1)N(Cc1ccco1)c1nc(-c2ccccc2)cs1`, in assay [1], the cell count was 336. In addition, the inhibition in assay [1] is 6.6% (inactive); in assay [3], -72.7% (inactive); in assay [7], -13.9% (inactive); in assay [8], -15.4% (inactive). In assay [2], the inhibition of aggregation is 3.5% (inactive). For the same compound, the nuclei count in assay [2] came out at 104%; in assay [3] it was 109%. Further, the fluorescence slope in assay [4] is -0.445 (inactive); in assay [6] it was 0.00828 (inactive). In addition, the NADPH fluorescence slope in assay [5] is -8.7e-05 (inactive).

Turning to `Cc1cccc2cc(C#N)c(NCCNC(=O)NC3CCCCC3)nc12`, the cell count in assay [1] was 463. Also, the inhibition in assay [1] was -5.1% (inactive); in assay [3], -40.3% (inactive); in assay [7], -2.87% (inactive); in assay [8] it was 1.15% (inactive). For the same compound, the inhibition of aggregation in assay [2] is -41% (inactive). The nuclei count in assay [2] was found to be 85.8%; in assay [3] it was 176%. Besides, the fluorescence slope was -0.471 (inactive) in assay [4] and 0.00443 (inactive) in assay [6]. For the same compound, in assay [5], the NADPH fluorescence slope was -0.000184 (inactive).

On to `CC1CCN(S(=O)(=O)c2ccc(S(=O)(=O)NCC(=O)C(C)(C)C)cc2)CC1`, for which the cell count in assay [1] is 528. The inhibition in assay [1] is -14.7% (inactive); in assay [3], -189% (inactive); in assay [7] it was 0.588% (inactive); in assay [8] it was 9.79% (inactive). The inhibition of aggregation in assay [2] is -10.2% (inactive). In addition, the values for the nuclei count in assay [2] and in assay [3] were 113% and 166%, respectively. Moreover, the results for the fluorescence slope in assay [4] and in assay [6] were -0.571 (inactive) and 0.00717 (inactive), respectively. In addition, the NADPH fluorescence slope in assay [5] was -7.1e-05 (inactive).

As for `CCOC(=O)c1nnn(CC(=O)Nc2cccc(OC)c2)c1C(=O)OCC`, in assay [1], the cell count was 395. In addition, the inhibition is 8% (inactive) in assay [1], -10.7% (inactive) in assay [3], 9.94% (inactive) in assay [7] and 14.1% (inactive) in assay [8]. Moreover, the inhibition of aggregation in assay [2] is 20.4% (inactive). In addition, the nuclei count in assay [2] came out at 89%; in assay [3], 106%. The fluorescence slope is -0.416 (inactive) in assay [4] and 0.00731 (inactive) in assay [6]. The NADPH fluorescence slope in assay [5] was -3.9e-05 (inactive).

Consider `Cc1ccc(-c2cc(C(=O)N3CCCC3)no2)cc1`, for which, in assay [1], the cell count was determined as 471. The inhibition in assay [1] was 7.3% (inactive); in assay [3], -1.1% (inactive); in assay [7], -46.7% (inactive); in assay [8], -130% (inactive). For the same compound, the inhibition of aggregation in assay [2] was -20.5% (inactive). Further, the nuclei count in assay [2] was found to be 19.5%; in assay [3], 106%. For the same compound, the fluorescence slope is -0.585 (inactive) in assay [4] and 0.00612 (inactive) in assay [6]. For the same compound, in assay [5], the NADPH fluorescence slope was 1.3e-05 (inactive).

As for `COC(=O)c1ccccc1S(=O)(=O)N(CCCN1CCOCC1)Cc1cccs1`, in assay [1], the cell count is 328. The inhibition is 2.1% (inactive) in assay [1], -43.1% (inactive) in assay [3], 14% (inactive) in assay [7] and 19.2% (inactive) in assay [8]. For the same compound, in assay [2], the inhibition of aggregation is 2.9% (inactive). The figures for the nuclei count in assay [2] and in assay [3] were 104% and 115%, respectively. The fluorescence slope in assay [4] was -0.502 (inactive); in assay [6] it was 0.00684 (inactive). In addition, the NADPH fluorescence slope in assay [5] is 1.2e-05 (inactive).

Regarding `CCOC(=O)CSc1nc(C)c(C(=O)OCC)s1`, in assay [1], the cell count worked out at 392. Besides, the inhibition in assay [1] is 4% (inactive); in assay [3], -18.1% (inactive); in assay [7], 7.74% (inactive); in assay [8], 15.6% (inactive). Further, the inhibition of aggregation in assay [2] is -6.8% (inactive). Further, the nuclei count turned out to be 106% in assay [2] and 137% in assay [3]. For the same compound, the results for the fluorescence slope in assay [4] and in assay [6] were -0.556 (inactive) and 0.00612 (inactive), respectively. For the same compound, the NADPH fluorescence slope in assay [5] is -1.9e-05 (inactive).

With `COC(=O)c1nc2n(n1)C(c1ccc(OC)c(OC)c1)C(C(=O)OC1CCCCC1)=C(C)N2` (centres undefined), the cell count in assay [1] is 603. Further, the inhibition in assay [1] is -14.8% (inactive); in assay [3] it was 26.7% (inactive); in assay [7] it was 4.26% (inactive); in assay [8], 12.6% (inactive). The inhibition of aggregation in assay [2] is -3.4% (inactive). The nuclei count in assay [2] was 99.2%; in assay [3] it was 89.6%. Moreover, the results for the fluorescence slope in assay [4] and in assay [6] were -0.315 (inactive) and 0.00696 (inactive), respectively. For the same compound, the NADPH fluorescence slope in assay [5] is -5.5e-05 (inactive).

As to `CCc1nnc(NC(=O)OCc2ccccc2)s1`, the cell count in assay [1] worked out at 414. In addition, the inhibition was 8.1% (inactive) in assay [1], -59.3% (inactive) in assay [3], -17.2% (inactive) in assay [7] and -43.4% (inactive) in assay [8]. Moreover, the inhibition of aggregation in assay [2] is 0.2% (inactive). In addition, the nuclei count in assay [2] stood at 99.3%; in assay [3] it was 120%. Also, the fluorescence slope is -0.579 (inactive) in assay [4] and 0.00857 (inactive) in assay [6]. In addition, the NADPH fluorescence slope in assay [5] is -1.5e-05 (inactive).

With `CCCCn1cnc2c(cnn2-c2ccc(Cl)cc2)c1=O`, in assay [1], the cell count came out at 342. Moreover, the inhibition was -16.3% (inactive) in assay [1], -72% (inactive) in assay [3], -48.5% (inactive) in assay [7] and -141% (inactive) in assay [8]. Besides, the inhibition of aggregation in assay [2] is -4.9% (inactive). The nuclei count is 102% in assay [2] and 103% in assay [3]. For the same compound, the fluorescence slope in assay [4] is -0.531 (inactive); in assay [6], 0.00515 (inactive). The NADPH fluorescence slope in assay [5] was -2.1e-05 (inactive).

(Values after PubChem BioAssay.)
